PGC1a acetyl inh = modulators of PGC1a acetylation; AID 651687; hit rate 0.17% among 350,000; inhibition, % at 15.6 µM; U2OS PGC1a acetylation, AlphaScreen anti-acetyl-lysine; with virally co-expressed GCN5 acetyltransferase;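 active means every replicate shows inhibition of at least 40%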
Statin myotox sup = suppression of simvastatin myotoxicity; C2C12 myotubes + simvastatin, ATP luminescence, 48 h; scaled: DMSO 0, geranylgeraniol control 100; rescue of ATP level, % at 7.49 µM; hit rate 0.78% among 330,000;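 active means mean ATP rescue above about 67%, or every replicate alone reaching that limit, limit read from the data, passing the limit was not always enough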;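 further: myotubes were challenged with 10 µM simvastatin during compound exposure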
SIRT5 inh = inhibitors of human sirtuin-5 desuccinylase. AID 652115. Q9NXA8. inhibition, % at 15 µM. Purified SirT5, succinyl-peptide AMC, trypsin-coupled fluorescence. hit rate 1.1% among 330,000; in the data active means inhibition above about 15%
Target sequence (Q9NXA8 whole entry, looked up): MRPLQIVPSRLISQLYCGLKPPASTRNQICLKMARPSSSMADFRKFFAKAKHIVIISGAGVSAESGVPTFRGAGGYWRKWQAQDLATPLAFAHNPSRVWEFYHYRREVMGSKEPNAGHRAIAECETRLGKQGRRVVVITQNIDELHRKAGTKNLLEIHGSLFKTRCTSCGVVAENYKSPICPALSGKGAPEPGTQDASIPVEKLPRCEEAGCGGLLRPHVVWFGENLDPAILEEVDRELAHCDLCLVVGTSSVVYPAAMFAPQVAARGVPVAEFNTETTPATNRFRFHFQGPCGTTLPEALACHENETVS
S100A4 MyoIIA = S100A4-myosin IIA interaction inhibition | P26447 | S100A4/TAMRA-MyoIIA peptide fluorescence polarization | inhibition, % at 10.7 µM | hit rate 0.14% among 360,000 | AID 652163;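 active means mean inhibition of at least 70% across replicates, with every replicate also reaching that level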
Target sequence (P26447 whole entry, looked up): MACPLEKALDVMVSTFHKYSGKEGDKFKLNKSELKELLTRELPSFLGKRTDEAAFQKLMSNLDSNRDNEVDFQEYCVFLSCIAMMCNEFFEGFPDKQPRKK
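Material: human S100A4 monomer with TAMRA-labelled myosin IIA peptide; buffer or medium: HEPES pH 7.2 with CaCl2, KCl, NaCl, DTT, Triton; compound dosing: one concentration per compound; schedule: 5 min incubation before reading; benchmarks: neutral control DMSO, positive control TFP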
Ecoli rRNA inh = selective bacterial rRNA inhibition in E. coli; E. coli WT GFP vs humanized-ribosome RFP mutants, fluorescence, 24 h; active compounds read low; DMSO median 0, no signal -100; hit rate 1.6% among 350,000; GFP signal change (wild-type ribosome), % (concentration not given with the values);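 active means significant combined selectivity score with lowered wild-type GFP, culture density cut under 30%, mutant RFP and density less affected; inactive means any of these conditions unmet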
Cneo AK release = Cryptococcus neoformans lysis via adenylate kinase release; lysis activity, % at 15 µM; hit rate 0.2% among 360,000; C. neoformans lysis, adenylate kinase release luminescence, 4 h; normalised: neutral wells 0, clomiphene wells 100;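 active means mean lysis activity across replicates of at least 80%, whatever share of replicates individually reach that level; inactive means mean lysis activity below 80%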
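Material – Cryptococcus neoformans yeast cells · Quantity – 5 × 10^6 yeast cells/mL · Buffer or medium – YPD medium · Compound – single dose · Timing – 4 h static compound exposure, 37 °C, read 1 h post-reagent · Signal – adenylate kinase release luminescence · Read-out basis – lysis from increased AK signal · Benchmarks – Clomiphene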
A number is an active result; i = inactive; nt = no result given; + = active, no number. Hits are enriched below; roughly 3% of the tested compounds scored in any of these assays.

SMILES | PGC1a acetyl inh | Statin myotox sup | SIRT5 inh | S100A4 MyoIIA | Ecoli rRNA inh | Cneo AK release
COc1ccc(CCNc2nc(-c3ccncc3)cs2)cc1OC | i | i | i | i | -27.3 | nt
CCC(CC)C(=O)N(CCc1ccc(OC)cc1)Cc1nc2ccccc2c(=O)[nH]1 | i | i | i | i | -51 | i
C#CCSc1cc(C(F)(F)F)nc(-c2ccccn2)n1 | i | nt | 20.2 | i | i | nt
CCC(/C=C1\Sc2ccc(OC)cc2N1CC)=C\c1sc2ccc(OC)cc2[n+]1CCCS(=O)(=O)[O-] | nt | nt | i | 98.9 | i | i
CC(Oc1ccc(Cl)cc1Cl)C(=O)Nn1cnnc1 (stereo not drawn) | nt | nt | nt | nt | nt | i
CC(C)NC(=O)N(C)C[C@@H]1Oc2c(NC(=O)Nc3cccc4ccccc34)cccc2C(=O)N([C@H](C)CO)C[C@@H]1C | i | i | i | i | i | i
COc1cc2c(cc1[N+](=O)[O-])-c1ccccc1C2 | i | i | i | i | nt | i
O=C(Nc1nccs1)[C@@H]1[C@@H](CO)[C@@H]2Cn3c(cccc3=O)[C@@H]2N1C(=O)C1CCC1 | nt | i | i | i | i | i
CN1CCN(C(=O)C[C@H]2CC[C@@H]3[C@H](COC[C@H](O)CN3C(=O)Nc3cc(Cl)cc(Cl)c3)O2)CC1 | i | i | i | i | i | i
O=C(C[C@@H]1C=C[C@H](NC(=O)C2CC2)[C@H](CO)O1)Nc1nccs1 | i | i | i | i | i | i
Fc1cccc(NC(=S)NCc2ccc(Cl)cc2)c1 | nt | nt | i | i | i | nt
Cc1cccc(-c2ccc([C@@H]3[C@@H](CO)N4C(=O)CN(C(=O)Cc5ccccn5)C[C@@H]34)cc2)c1 | i | nt | i | i | i | nt
COC(=O)c1ccc(N2C(=O)CC(N(C)Cc3ccccc3)C2=O)cc1 (stereo not drawn) | i | 86.9 | nt | nt | nt | i
O=C(Cc1ccccn1)N1CC(=O)N2[C@H](C1)[C@@H](c1ccc(C#CC3CCCC3)cc1)[C@@H]2CO | i | nt | i | i | i | nt
COc1ccc(S(=O)(=O)N[C@H]2CC[C@H](CC(=O)N3CCc4ccccc4C3)O[C@@H]2CO)cc1 | i | i | i | i | i | i
C/C(=N\Nc1nc2ccccc2[nH]1)c1ccc2c(c1)OCO2 | i | i | i | i | i | i
COc1ccccc1CNC(=O)C[C@@H]1CC[C@H]2[C@@H](COC[C@H](O)CN2Cc2ccccc2)O1 | i | i | i | i | i | i
CN(C)c1ccc(C2C3CCCc4ccccc4C3=NN2C)cc1 (stereo not drawn) | i | i | i | i | -27 | nt
COc1ccc(C=CC(=O)c2cc(O)ccc2O)cc1 | i | i | nt | i | -36.3 | i
CS(=O)(=O)c1ncc(Cl)c(C(=O)Nc2ccc(OC(F)F)cc2)n1 | nt | 117.0 | i | i | i | i
C#CC[N+](C)(C)CCN1C(=O)C2C(c3ccccc3)C=CC(c3ccccc3)C2C1=O (stereo not drawn) | i | i | i | i | i | nt
Clc1c(Cl)c(Cl)c2n[nH]nc2c1Cl | i | nt | i | i | -53 | nt
O=C(Nc1ccccc1C(=O)N1CCCC1)c1ccccc1 | i | i | i | i | i | i
Cc1cc(OCCCC(=O)Nc2cccc(-n3cnnn3)c2)ccc1Cl | nt | i | i | i | -34 | i
O=C(C[C@@H]1C[C@@H]2c3cc(NC(=O)NC4CCCC4)ccc3O[C@@H]2[C@@H](CO)O1)NCc1ccccn1 | i | nt | i | i | i | nt
SMILES | PGC1a acetyl inh | Statin myotox sup | SIRT5 inh | S100A4 MyoIIA | Ecoli rRNA inh | Cneo AK release
C[C@@H]1CCCCO[C@H](CN(C)C(=O)NC2CCCCC2)[C@@H](C)CN([C@@H](C)CO)C(=O)c2cc(NC(=O)Nc3ccc(C(F)(F)F)cc3)ccc2O1 | i | nt | i | 143 | i | i
O=S(=O)(N[C@H]1CC[C@@H](CCn2cc(-c3ccccc3F)nn2)O[C@@H]1CO)c1ccc(F)cc1 | nt | nt | i | i | i | nt
CC1=C(C#N)c2nc(N)c(C#N)c(C)c2/C1=C\c1ccc(OCC(=O)O)c(Cl)c1 | i | nt | 19 | i | i | nt
COc1ccccc1C(=O)Nc1ccc2c(c1)nc1n2CCN(C2CCCCC2)C1 | i | i | i | i | -18.5 | i
COc1ccc(/C(O)=C2/C(=O)C(=O)N(c3ncccn3)C2c2ccc(C(C)(C)C)cc2)cc1 (stereo not drawn) | nt | nt | i | i | i | nt
C[C@H]1CCCCO[C@H](CN(C)Cc2ccc(C(F)(F)F)cc2)[C@@H](C)CN([C@@H](C)CO)C(=O)c2cc(NS(=O)(=O)c3cn(C)cn3)ccc2O1 | i | nt | i | i | i | i
COc1ccc(S(=O)(=O)N2CCOCC2)cc1NC(=O)CSc1n[nH]c(C(C)C)n1 | i | i | 20 | i | i | i
Cc1ccc(OCC(O)CNC(=O)c2ccccc2C(=O)O)cc1 (stereo not drawn) | i | 104.9 | nt | nt | nt | i
COc1ccc(/C=N/NC(=O)CCSc2nc3ccccc3s2)cc1 | nt | nt | i | i | -26 | nt
Cc1ccc(S(=O)(=O)N[C@H]2CC[C@H](CC(=O)NCCCN(C)C)O[C@@H]2CO)cc1 | i | i | i | i | i | i
CC1Cc2nc(SCC(N)=O)n(C)c(=O)c2S1 (stereo not drawn) | i | 135 | i | i | i | i
O=C1NC(=O)/C(=C\c2ccc(Cl)cc2Cl)N1 | i | i | nt | i | -19 | i
O=C(Nc1cccc(S(=O)(=O)N2CCCCC2)c1)C1CC(=O)N(Cc2ccccc2)C1 (stereo not drawn) | i | i | i | i | -24 | i
NC(=S)NN=C1CCCCCCCCCC1 | i | i | i | i | i | i
C[C@H](O)C#Cc1cnc2c(c1)C(=O)N([C@@H](C)CO)C[C@@H](C)[C@@H](CN(C)C(=O)Cc1ccncc1)O2 | i | i | i | i | i | 115
CC(=O)c1sc(NC(=O)c2ccccc2)nc1-c1ccccc1 | i | nt | i | i | -20 | nt
C[C@H](CO)N1C[C@H](C)[C@H](CN(C)C(=O)Nc2ccc(F)cc2)Oc2cc(/C=C/c3ccccc3)ccc2S1(=O)=O | i | i | 20.8 | i | nt | i

High-throughput results deposited in PubChem by Broad Institute.
